# Measured values pooled from the literature.
# Lines come from different studies, so protocols differ.
# Observed: cell growth or viability
Structure (SMILES),cell line,test,conditions,endpoint,value
CNCCN(C)C(=O)Oc1c(Cl)c(C)nc(C)c1-c1ccc(Oc2ccc(OC(F)(F)F)cc2)cc1,HEK293,,,IC50,> 10 µM
Cc1cccc(-c2cccc(C)n2)n1.Cc1cccc(-c2cccc(C)n2)n1.F[P-](F)(F)(F)(F)F.F[P-](F)(F)(F)(F)F.[Ru+2].c1ccc2cc(-c3nc4c5cccnc5c5ncccc5c4[nH]3)ccc2c1,SK-MEL-28,resazurin,dark,EC50,31.8 µM
Cc1cccc(-n2ncc(Cl)c(Cl)c2=O)c1,NCI-H1975,resazurin,96 h,IC50,0.14 µM
Cc1ccc2c(CNCC3(N4CCCC4)COC3)c[nH]c2c1,T98G,,"30 µM, 48 h",viability,98.5%
N.N.[Cl][Pt][Cl],HEK293,MTT,72 h,IC50,28.4 µM
N.N.[Cl][Pt][Cl],NCI-H1975,MTT,72 h,IC50,6 µM
Cc1cc(O)cc2c(C3CCN(CC4CCN(C(=O)/C=C/c5ccc(Cl)c(Cl)c5)CC4)CC3)c[nH]c12,HEK293,,,IC50,> 10 µM
N.N.[Cl][Pt][Cl],SK-MEL-28,resazurin,dark,EC50,2.8 µM
CCCCCCCSc1ccc(CC(C)NCC(O)c2cccc(Cl)c2)cc1 (stereo not drawn),HEK293,,,IC50,> 10 µM
Cc1cccc2[nH]cc(CNCC3(N4CCCC4)COC3)c12,T98G,,"30 µM, 48 h",viability,60.1%
Cc1c(C)c2c(c(C)c1O)CC[C@](C)(C(=O)NC1CCC(CN3CCC(c4c[nH]c5ccccc45)CC3)CC1)O2 (stereo partly drawn),HEK293,,,IC50,> 10 µM
O=S(=O)([O-])C(F)(F)F.OCc1ccnc(-c2cc(CO)ccn2)c1.[Ru+2].c1cc[cH-]c1.c1ccc(P(c2ccccc2)c2ccccc2)cc1,HEK293,MTT,48 h,IC50,6.7 µM
